Runt-SMMHC FRET: inhibitors of human RUNX1 Runt domain binding to CBFb-SMMHC; Cerulean-Runt/Venus-CBFb-SMMHC FRET ratio 530/480, 1 h; inhibition, % at 20 µM; 220,000 compounds, 0.74% hits;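 active = mean inhibition across duplicate retests at 20 µM reaching about 50%, limit read from the data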;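 also: 0% = DMSO wells and 100% = wells with excess untagged CBFb-SMMHC; inhibitors lower the FRET ratio by blocking Runt binding to CBFb-SMMHC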
Target sequence (Q01196 whole entry, looked up, the tested form may be a part): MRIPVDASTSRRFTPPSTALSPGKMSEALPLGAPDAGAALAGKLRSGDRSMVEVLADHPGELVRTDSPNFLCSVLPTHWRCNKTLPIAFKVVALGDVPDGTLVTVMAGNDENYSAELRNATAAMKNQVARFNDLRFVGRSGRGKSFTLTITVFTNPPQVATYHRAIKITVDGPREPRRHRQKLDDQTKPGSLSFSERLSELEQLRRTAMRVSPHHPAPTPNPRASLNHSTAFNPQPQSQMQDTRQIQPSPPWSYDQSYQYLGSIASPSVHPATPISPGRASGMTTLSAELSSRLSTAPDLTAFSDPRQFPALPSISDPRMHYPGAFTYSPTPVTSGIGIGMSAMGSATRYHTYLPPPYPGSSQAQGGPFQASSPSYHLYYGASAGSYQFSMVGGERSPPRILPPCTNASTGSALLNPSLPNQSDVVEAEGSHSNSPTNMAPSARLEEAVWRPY
Target sequence (Q13951 whole entry, looked up, the tested form may be a part): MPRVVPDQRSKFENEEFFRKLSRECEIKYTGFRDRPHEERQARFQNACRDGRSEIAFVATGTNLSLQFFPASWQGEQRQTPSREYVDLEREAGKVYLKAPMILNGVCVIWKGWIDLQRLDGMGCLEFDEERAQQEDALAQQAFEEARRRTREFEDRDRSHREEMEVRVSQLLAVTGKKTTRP
Runt-CBFb FRET: blocks binding of human RUNX1 Runt domain to CBFb | Cerulean-Runt/Venus-CBFb FRET ratio 530/480, 1 h | Q01196+Q13951 | inhibition, % at 20 µM | 220,000 compounds, 0.46% hits;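 active = inhibition over about 50% at 20 µM in the single-dose screen, limit read from the data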;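 also: 0% = DMSO wells and 100% = excess unlabeled CBFb competitor control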
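Doses: 20 µM compound in 1% DMSO | Material: Cerulean-labeled Runt domain protein | Amount: Each fluorescent fusion protein 100 nM | Schedule: Two 1 h room-temperature incubations shielded from light | Measured by: FRET fluorescence | Evaluation: Loss of energy transfer signal | Controls: Unlabeled CBFb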
VIM-2 inh: inhibitors of Pseudomonas aeruginosa VIM-2 metallo-beta-lactamase | purified VIM-2, nitrocefin hydrolysis, epi-absorbance fluorescence | inhibition, % at 5.6 µM | 290,000 compounds, 0.89% hits;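 active = inhibition above the mean of all tested compounds plus 3 SD, cutoff set per screening run, cut at about 7.5% in these data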;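 also: red hydrolysis product quenches plate fluorescence so inhibitors raise well fluorescence; 0% = enzyme with DMSO and 100% = DMSO without enzyme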
IMP-1 inh: inhibitors of Pseudomonas aeruginosa IMP-1 metallo-beta-lactamase | purified IMP-1, nitrocefin hydrolysis, epi-absorbance fluorescence | inhibition, % at 5.6 µM | 290,000 compounds, 0.45% hits | AID 1556;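 active = inhibition above the mean plus 3 SD of all compounds in the same screening run, cut at about 4.5% in these data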;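 also: 0% = IMP-1 with DMSO and 100% = DMSO wells lacking enzyme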
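System: Purified IMP-1 | Read-out basis: Percent enzyme inhibition | Controls: IMP-1 with DMSO as 0%, enzyme-free DMSO as 100% | Replicates: One well per compound | Doses: 5.6 µM nominal single concentration | Detection: Epi-absorbance fluorescence, 480 nm excitation, 530 nm emission | Incubation: 25 °C, 15 min preincubation, 25 min reaction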
RanGTP-Imp inh: inhibitors of RanGTP-importin-beta interaction, primary screen, biochemical, FRET, CFP-Ran, YFP-importin-beta, homogeneous; cell-free CFP-Ran/YFP-importin-beta FRET ratio; inhibition, % (concentration not given with the values); 300,000 compounds, 1.1% hits; AID 2216;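 active = more than half of the replicate wells show a fall in the fluorescence ratio signal beyond about 16%, limit read from the data, passing the limit was not always enough; inconclusive = exactly half of the replicate wells pass the set limit; inactive = fewer than half of replicates pass the limit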;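 also: 0% = DMSO wells and 100% = Ran loaded with GDP instead of GTP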
* = called active by the depositor; u = inconclusive; x = no result given; ! = a repeat was not active. This is a sample that favours compounds with a hit; in the whole collection about 2.6% have one here.

SMILES	Runt-SMMHC FRET	Runt-CBFb FRET	VIM-2 inh	IMP-1 inh	RanGTP-Imp inh
Cc1nc(N)c(C#N)c(-c2ccccc2)c1C	1.6	-1.1	1.1	0.5	1.7
CC(Oc1ccc2cc(-c3ccccc3)c(=O)oc2c1)C(=O)NCC1CCC(C(=O)O)CC1 (stereo not given)	x	x	-3.0	-4.0	0.8
O=c1cc(N2CCc3ccccc3C2)[nH]c(=O)n1-c1ccc(Cl)cc1	-0.2	4.0	-4.6	-2.9	117.1*
N#Cc1cc2c(=O)n3ccccc3nc2n(Cc2cccnc2)c1=O	x	x	x	x	74.3*
CCn1ncc(Br)c1C(=O)Nc1sc2c(c1C(N)=O)CCC2	-3.4	3.5	-2.3	-4.0	46.8*
COc1ccc(C2Nc3ccccc3C(=O)N2Cc2ccco2)cc1CN1C(=O)c2ccccc2C1=O (stereo not given)	-1.6	0.9	-1.1	4.7*!	2.3
CCCn1c(SCC(=O)Nc2nnc(C)s2)nnc1C1CC1	x	x	7.8*	-2.2	0.3
C=CCN1C(=O)c2ccc(C(=O)N3CCN(c4ccccc4OC)CC3)cc2C1=O	x	x	x	x	0.2
CCN(c1ccc2c(c1)OCO2)S(=O)(=O)c1cc(Br)cc2c1N(C(C)=O)CC2	-2.4	0.7	-2.6	7.4*	-1.1
O=C(Cc1ccccc1)Nc1ccc(NC(=O)c2ccco2)cc1Cl	x	x	-4.4	-3.9	-1.5
CN(C)c1ccnc2sc3c(NCC(O)CO)ncnc3c12 (stereo not given)	-1.4	-2.6	8.3*	-1.0	3.9
Cc1cc(C)c2c(CN3CC(C)OC(C)C3)cc(=O)oc2c1C (stereo not given)	x	x	5.0	-2.7	-1.8
O=C(O)C1CCCC2CN3CCc4c([nH]c5ccccc45)C3C(O)C21 (stereo not given)	x	x	-1.1	-4.8	30.0*
COc1ccc(C2C3=C(CC(C)(C)CC3=O)N(C)C3=C2C(=O)CC(C)(C)C3)cc1	86.3*	20.3	-1.6	-3.0	136.8*
CNc1ccc(Br)cc(C(=O)/C=C/c2cccc(Cl)c2Cl)c1=O	-14.7	12.7	-1.6	5.9*	x
O=C(COC(=O)CCCN1C(=O)c2cccc3cccc(c23)C1=O)Nc1cccc(Br)c1	2.7	1.3	-1.8	-1.8	4.6
Cc1c(O)c(CN2CCCC2)cc2c1oc(=O)c1ccccc12	-11.2	-6.0	9.0*	-0.2	1.8
CCCC1=C(C(=O)OCC)C(c2cccs2)C(C#N)=C(N)O1 (stereo not given)	5.9	5.0	-0.8	2.7	30.0*
COc1ccc(NC2CCCN(C(=O)CCCn3cncn3)C2)cc1OC (stereo not given)	x	x	-2.4	-2.4	-0.1
COc1ccc(C(=O)/C=C/Nc2ccc(S(=O)(=O)Nc3nc(C)cc(C)n3)cc2)c(OC)c1	81.2*	37.8	2.9	-1.2	0.1
CCOC(=O)CSc1nc(N)c(C#N)c(-c2ccc(OCC)cc2)c1C#N	-1.8	-0.2	-2.5	-3.5	-5.7
Cc1ccc(NC(=O)CN2C(=O)S/C(=C/c3ccc(-c4cccc(C(=O)O)c4)o3)C2=O)cc1	-1.0	-28.2	-3.2	-3.2	x
CCOc1ccc(-c2ncncc2-c2ccc(OC)c(OC)c2)c(O)c1	x	x	-2.1	-2.8	u
CCCCn1c(-c2ccc(Cl)cc2)nc2c(=O)n(C)c(=O)[nH]c21	50.2*	24.8	-3.1	-1.2	x
CCC(C)Sc1cccc(-c2nc3cc(C)ccn3c2NCc2ccccc2)c1 (stereo not given)	x	x	x	x	4.3
SMILES	Runt-SMMHC FRET	Runt-CBFb FRET	VIM-2 inh	IMP-1 inh	RanGTP-Imp inh
COc1ccc(OC)c(C(=O)NC(CC(N)=O)c2ccc(N3CCC(Cc4ccccc4)CC3)c([N+](=O)[O-])c2)c1 (stereo not given)	x	x	-1.1	-1.4	-1.9
CCOc1cc(C(=O)OCC(=O)N(C)c2ccccc2)cc(OCC)c1OCC	x	x	0.4	12.2*	-1.1
COc1ccccc1C1C(C#N)=C(N)Oc2cc(C)n(CCCn3ccnc3)c(=O)c21 (stereo not given)	-4.8	2.7	0.0	-2.7	-3.8
CCOc1ccc(C2C(C#N)=C(N)SC(N)=C2C#N)cc1OC	-6.7	5.7	-1.7	-3.9	26.1*
CC(C)(C)NS(=O)(=O)c1cc(C(=O)Nc2sccc2C#N)ccc1Cl	-2.7	-1.9	-0.9	-2.7	-12.7
CCn1nc(NS(=O)(=O)c2ccc(NC(C)=O)cc2)c2cc3ccccc3nc21	x	x	-3.7	-2.6	1.4
CN1CCCC(OC(=O)c2ccccc2Br)C1 (stereo not given)	x	x	-1.9	-7.7	u
Cc1ccc(/C=C2\Sc3ccccc3C2=O)s1	-16.2	-8.5	0.6	-0.2	-2.2
CC(C)c1nc(SCC(=O)Nc2ccc3c(c2)OCCO3)n[nH]1	-3.0	-0.4	-2.5	-1.9	19.5*

Compound activity: PubChem BioAssay, several laboratories
